{"source": "paper PMC4926610", "about": "(Journal of natural products, 2016)", "key": {"[1]": {"target": "p97 (Homo sapiens, UniProt P55072)", "sequence (P55072 whole entry)": "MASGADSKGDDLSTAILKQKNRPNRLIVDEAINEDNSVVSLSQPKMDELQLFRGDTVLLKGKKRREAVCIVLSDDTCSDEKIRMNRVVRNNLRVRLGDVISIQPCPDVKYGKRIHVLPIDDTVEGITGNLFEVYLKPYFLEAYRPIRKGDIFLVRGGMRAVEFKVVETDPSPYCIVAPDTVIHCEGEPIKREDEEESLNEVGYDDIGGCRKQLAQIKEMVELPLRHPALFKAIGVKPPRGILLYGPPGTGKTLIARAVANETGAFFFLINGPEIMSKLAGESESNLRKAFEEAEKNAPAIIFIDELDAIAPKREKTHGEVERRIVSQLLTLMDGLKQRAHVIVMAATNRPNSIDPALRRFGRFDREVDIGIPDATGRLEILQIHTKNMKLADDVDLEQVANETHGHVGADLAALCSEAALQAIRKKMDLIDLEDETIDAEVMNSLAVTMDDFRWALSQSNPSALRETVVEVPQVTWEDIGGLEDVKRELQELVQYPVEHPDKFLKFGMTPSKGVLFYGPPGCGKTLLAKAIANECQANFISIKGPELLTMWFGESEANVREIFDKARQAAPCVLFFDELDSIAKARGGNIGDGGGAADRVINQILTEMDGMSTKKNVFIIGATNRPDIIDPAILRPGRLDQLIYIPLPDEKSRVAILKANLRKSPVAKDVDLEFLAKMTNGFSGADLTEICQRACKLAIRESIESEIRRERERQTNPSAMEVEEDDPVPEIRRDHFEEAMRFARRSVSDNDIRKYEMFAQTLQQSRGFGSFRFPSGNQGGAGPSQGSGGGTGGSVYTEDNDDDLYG", "type": "biochemical", "conditions": "100.0 μM compound, 1.0 μM p97, 6 h at 21 °C, then dialysis; Figure 6B", "method_in_brief": "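Dialysed into assay buffer, fresh buffer 3 times every 2 h. ATPase started with 2.0 mM ATP; aliquots every 10 min up to 1 h into malachite green, citrate-quenched, OD660 converted to phosphate via standard curve, plotted against time.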"}, "[2]": {"conditions": "isolated from Rhodotorula glutinis T-110; cited from earlier work"}, "[3]": {"tested_on": "HEK293 cells stably expressing Ub^G76 VGFP", "experiment": "Ub^G76 VGFP ubiquitin fusion degradation", "type": "cell-based, human", "conditions": "10.0, 20.0 and 50.0 μM", "method_in_brief": "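Stable reporter HEK293 lines seeded at 2 × 10^6 cells in phenol-red free DMEM plus 10% FBS, grown 18 h at 37 °C under 5% CO2. Then treated with 10.0, 20.0 or 50.0 μM test compound (0.1% final DMSO). DMSO 0.1% negative control and MG132 10.0 μM positive control were included. GFP-positive cells counted by flow cytometry: 488 nm excitation, 530/30 emission, 10 000 events gated on FSC/SSC.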"}, "[4]": {"target": "chaperonin GroEL (Escherichia coli, UniProt P0A6F5)", "sequence (P0A6F5 whole entry)": "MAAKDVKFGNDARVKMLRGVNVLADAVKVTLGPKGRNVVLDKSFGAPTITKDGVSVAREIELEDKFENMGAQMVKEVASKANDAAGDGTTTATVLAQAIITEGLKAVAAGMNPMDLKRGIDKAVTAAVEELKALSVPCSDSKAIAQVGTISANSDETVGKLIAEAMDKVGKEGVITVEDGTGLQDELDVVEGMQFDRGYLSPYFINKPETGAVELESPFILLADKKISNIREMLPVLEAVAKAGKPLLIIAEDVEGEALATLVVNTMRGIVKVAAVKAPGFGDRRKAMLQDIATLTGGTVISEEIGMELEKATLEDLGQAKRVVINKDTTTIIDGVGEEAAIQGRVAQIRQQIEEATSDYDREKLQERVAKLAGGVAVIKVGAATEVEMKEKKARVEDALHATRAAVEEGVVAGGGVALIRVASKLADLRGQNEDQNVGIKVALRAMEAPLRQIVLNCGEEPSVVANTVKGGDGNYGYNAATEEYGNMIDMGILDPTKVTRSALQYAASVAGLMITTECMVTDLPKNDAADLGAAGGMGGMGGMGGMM", "experiment": "Malachite green ATPase assay, GroEL", "type": "biochemical"}, "[5]": {"target": "p97-C209A (Homo sapiens, UniProt P55072, C209A)", "sequence (P55072 whole entry C209A)": "as the sequence (P55072 whole entry) above, with C209A counted along it", "experiment": "biochemical"}, "[6]": {"target": "N-ethylmaleimide sensitive factor (NSF) (Homo sapiens, UniProt P46459)", "sequence (P46459 whole entry, species assumed)": "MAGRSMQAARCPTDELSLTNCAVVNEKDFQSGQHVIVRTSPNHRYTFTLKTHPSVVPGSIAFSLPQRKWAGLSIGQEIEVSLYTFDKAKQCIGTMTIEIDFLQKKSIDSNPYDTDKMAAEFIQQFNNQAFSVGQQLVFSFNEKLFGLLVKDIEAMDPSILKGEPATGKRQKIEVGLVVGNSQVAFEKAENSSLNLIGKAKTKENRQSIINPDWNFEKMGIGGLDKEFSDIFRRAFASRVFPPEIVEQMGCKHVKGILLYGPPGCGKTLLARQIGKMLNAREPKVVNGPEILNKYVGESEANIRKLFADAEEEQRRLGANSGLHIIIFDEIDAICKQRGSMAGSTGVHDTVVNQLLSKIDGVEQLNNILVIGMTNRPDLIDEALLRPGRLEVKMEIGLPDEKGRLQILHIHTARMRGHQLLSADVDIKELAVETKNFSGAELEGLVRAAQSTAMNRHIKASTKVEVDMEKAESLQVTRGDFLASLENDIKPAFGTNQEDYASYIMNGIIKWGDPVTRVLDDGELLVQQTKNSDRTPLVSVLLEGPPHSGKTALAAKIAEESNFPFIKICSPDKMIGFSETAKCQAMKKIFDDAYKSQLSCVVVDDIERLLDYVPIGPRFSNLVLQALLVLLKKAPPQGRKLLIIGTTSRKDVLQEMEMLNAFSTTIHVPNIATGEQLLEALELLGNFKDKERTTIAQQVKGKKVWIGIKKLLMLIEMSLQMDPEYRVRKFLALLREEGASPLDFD", "experiment": "Malachite green ATPase assay, NSF", "type": "biochemical"}, "[7]": {"target": "p97-cys0 (Homo sapiens, UniProt P55072)", "sequence (P55072 2-806)": "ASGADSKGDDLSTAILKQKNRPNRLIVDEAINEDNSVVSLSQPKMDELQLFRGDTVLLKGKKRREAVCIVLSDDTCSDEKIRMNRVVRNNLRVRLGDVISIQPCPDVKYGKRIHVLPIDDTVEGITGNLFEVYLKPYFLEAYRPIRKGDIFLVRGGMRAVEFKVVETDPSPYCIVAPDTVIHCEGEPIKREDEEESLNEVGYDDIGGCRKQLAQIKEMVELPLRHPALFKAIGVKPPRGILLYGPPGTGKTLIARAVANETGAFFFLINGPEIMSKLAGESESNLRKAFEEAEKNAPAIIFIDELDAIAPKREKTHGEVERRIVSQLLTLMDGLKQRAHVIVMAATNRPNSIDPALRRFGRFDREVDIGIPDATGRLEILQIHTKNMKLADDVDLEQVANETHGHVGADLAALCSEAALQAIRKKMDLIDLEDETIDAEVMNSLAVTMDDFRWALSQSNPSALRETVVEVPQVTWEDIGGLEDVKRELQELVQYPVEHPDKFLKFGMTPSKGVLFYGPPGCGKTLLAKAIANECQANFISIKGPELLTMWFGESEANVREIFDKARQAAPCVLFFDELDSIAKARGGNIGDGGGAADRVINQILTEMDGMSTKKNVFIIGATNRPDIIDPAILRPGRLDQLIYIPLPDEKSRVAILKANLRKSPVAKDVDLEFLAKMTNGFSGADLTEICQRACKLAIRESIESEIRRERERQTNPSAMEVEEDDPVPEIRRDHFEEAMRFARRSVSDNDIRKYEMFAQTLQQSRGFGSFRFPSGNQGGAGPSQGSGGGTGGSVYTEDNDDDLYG", "experiment": "Malachite green ATPase assay, cysteineless p97", "type": "biochemical", "conditions": "Figure 6A"}, "[8]": {"target": "type I AAA+ chaperone ClpX (Escherichia coli, UniProt P0A6H1)", "sequence (P0A6H1 whole entry)": "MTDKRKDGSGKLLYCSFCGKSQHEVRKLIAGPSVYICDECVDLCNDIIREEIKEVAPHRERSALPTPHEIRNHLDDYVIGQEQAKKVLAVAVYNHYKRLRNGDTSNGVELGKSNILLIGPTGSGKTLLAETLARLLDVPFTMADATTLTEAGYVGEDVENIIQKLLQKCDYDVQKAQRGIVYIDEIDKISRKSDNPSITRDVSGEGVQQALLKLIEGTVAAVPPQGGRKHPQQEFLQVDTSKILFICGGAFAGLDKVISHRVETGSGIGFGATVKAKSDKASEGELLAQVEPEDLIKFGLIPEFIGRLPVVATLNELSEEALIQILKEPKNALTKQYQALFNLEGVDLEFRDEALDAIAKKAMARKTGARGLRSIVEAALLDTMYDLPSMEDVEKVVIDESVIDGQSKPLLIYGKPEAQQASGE", "experiment": "Malachite green ATPase assay, ClpX", "type": "biochemical"}, "[9]": {"target": "p97 (wt-p97) (Homo sapiens, UniProt P55072)", "sequence (P55072 whole entry)": "as the sequence (P55072 whole entry) above", "experiment": "Malachite green assay for p97 ATPase activity", "type": "biochemical", "method_in_brief": "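Hydrolysis started with 2.0 mM ATP at 37 °C. Aliquots taken at 2, 4, 6, 8 and 10 min were quenched in malachite green/ammonium molybdate/HCl/Tween 20 reagent. IC50 was taken from dose–response curves.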"}}, "note": "Entries after “also recorded” stand apart in the source; their conditions may differ."}
{"smiles": "C[C@H]1CCC/C=C/C(=O)c2c(O)cc(O)cc2CC(=O)O1", "note": "[dehydrocurvularin, reference compound]", "values": [{"measurement": "inhibition of p97 ATPase after extensive dialysis (reversibility)", "setting": "[1]", "result": "continued inhibition even after extensive dialysis"}]}
{"smiles": "CCCC=CC=C[C@@H]1C=C[C@@H](O)[C@H](O)[C@]12C(=O)OC(C)[C@@H]2O", "note": "(stereo partly drawn) [compound 1, (4R,5R,6R,9R,10R)-6-(hepta-1,3-dien)yl-4,9,10-trihydroxy-3-methyl-2-oxaspiro[4,5]dec-7-en-1-one]", "values": [{"measurement": "antibacterial activity (in words)", "setting": "[2]", "result": "weakly active"}]}
{"smiles": "C=C1OC(=O)C2(C1=O)[C@H](/C=C/C=C/CCC)C=C[C@@H](O)[C@@H]2O", "note": "(mixture of isomers) [compound 2, oxaspirol B]", "values": [{"measurement": "rescue of Ub^G76 VGFP reporter (number of GFP positive cells by FACS)", "setting": "[3]", "result": "dose-dependent inhibition of GFP fluorescence loss; also recorded: rescued in the presence of 2 in a dose-dependent manner"}, {"measurement": "IC50", "setting": "[4]", "result": "> 200", "unit": "µM"}, {"measurement": "IC50", "setting": "[5]", "result": "18 ± 4.7", "unit": "µM"}, {"measurement": "IC50", "setting": "[6]", "result": "> 200", "unit": "µM"}, {"measurement": "activity against cysteine-less p97 variant Cys0 (in words)", "setting": "[7]", "result": "no activity"}, {"measurement": "IC50", "setting": "[8]", "result": "> 200", "unit": "µM"}, {"measurement": "effect of ATP concentration on IC50 of p97 inhibition", "setting": "[9]; data not shown", "result": "no effect"}, {"measurement": "p97 ATPase inhibitory activity (in words)", "setting": "[9]; malachite green-based ATPase assay", "result": "moderate; also recorded: showed activity"}, {"measurement": "inhibition of p97 ATPase after extensive dialysis (reversibility)", "setting": "[1]", "result": "No inhibition of p97 was evident after extensive dialysis; also recorded: p97 ATPase activity is restored"}]}
{"smiles": "C=C1OC(=O)[C@@]2(C1=O)[C@H](/C=C/C=C/CCC)C=C[C@@H](OC(C)=O)[C@@H]2OC(C)=O", "note": "(single isomer, unassigned; isomer 5b) [5b, 9,10-Diacetyloxaspirol B Isomer 5b]", "values": [{"measurement": "IC50", "setting": "[9]", "result": "> 200", "unit": "µM"}]}
{"smiles": "C=C1OC(=O)[C@]2(C1=O)[C@H](/C=C/C=C/CCC)C=C[C@@H](OC(C)=O)[C@@H]2OC(C)=O", "note": "(single isomer, unassigned; isomer 5a) [5a, 9,10-Diacetyloxaspirol B Isomer 5a]", "values": [{"measurement": "IC50", "setting": "[9]", "result": "> 200", "unit": "µM"}]}
